Test results reported in ChEMBL document CHEMBL1143581, “Cationic chalcone antibiotics. Design, synthesis, and mechanism of action” (2005).
Converted amounts (≈) assume the structure as drawn. The source made the active and inactive calls. No cut-off for these calls is given here.

Tests used:
Enterococcus faecium [1] = assay: Minimum inhibitory concentration against Enterococcus faecium […]; type: functional
Staphylococcus aureus [2] = assay: Minimum inhibitory concentration against Staphylococcus aureus ATCC 33591 (resistant to methicillin); type: functional
Escherichia coli [3] = assay: Minimum inhibitory concentration against Escherichia coli ATCC 25922; type: functional
Procedure, shortened: (§1)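 Broth microdilution per NCCLS in Mueller-Hinton medium, run in triplicate, with an added uninoculated compound dilution series in case of precipitation. MIC read as the lowest concentration preventing visible growth; reported values are the mean of three experiments.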

Enterococcus faecium [4] = assay: Minimum inhibitory concentration against Enterococcus faecium 17501 (vancomycin-resistant clinical isolate); type: functional
Enterococcus faecium [5] = assay: Minimum inhibitory concentration against Enterococcus faecium 17501 (vancomycin-resistant clinical isolate); NA=not active; type: functional, organism-based
Enterococcus faecium [6] = assay: Minimum inhibitory concentration against Enterococcus faecium […]; NA=not active; type: functional, organism-based; procedure, shortened: as §1
Staphylococcus aureus [7] = assay: Minimum inhibitory concentration against Staphylococcus aureus ATCC 33591 (resistant to methicillin); NA=not active; type: functional, organism-based
[8] = Percent lysis of human erythrocytes after exposed to test compound was measured as hemolysis; type: functional
Staphylococcus aureus [9] = assay: Effect on bacterial membrane integrity was determined by using SYTO9 green fluorescent […]; type: functional, Bacteria
Procedure, shortened: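 Incubated 15 min at 37 °C with agitation, then resuspended to OD600 ~0.4 and stained with BacLight (SYTO-9/propidium iodide) 15 min dark. Excitation 485 nm, emission 530/630 nm; green/red ratio normalized to untreated control.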

Escherichia coli [10] = assay: (§2) Minimum inhibitory concentration against Escherichia coli ATCC 25922; NA=not active; type: functional, organism-based
Escherichia coli [11] = assay: as §2; type: functional, organism-based; procedure, shortened: as §1; remark: listed apart in the source

Structure (SMILES) | MIC (Enterococcus faecium [1]) | MIC (Staphylococcus aureus [2]) | MIC (Escherichia coli [3]) | MIC (Enterococcus faecium [4]) | other results
Cc1cc(C)cc(-c2ccc(OCCN(C)C)c(/C=C/C(=O)c3ccccc3NCCN(C)C)c2)c1 | 10 µM (≈ 4.86 µg/mL) | 10 µM (≈ 4.86 µg/mL) | 10 µM (≈ 4.86 µg/mL) | 10 µM (≈ 4.86 µg/mL) | 
Cc1cc(C)cc(-c2ccc(OCCN(C)C)c(/C=C/C(=O)c3ccc(CN(C)C)cc3)c2)c1 | 20 µM (≈ 9.13 µg/mL) | 5 µM (≈ 2.28 µg/mL) | 20 µM (≈ 9.13 µg/mL) | 10 µM (≈ 4.57 µg/mL) | 
CN(C)CCNc1ccc(C(=O)/C=C/c2ccc(Cl)cc2Cl)cc1 | 40 µM (≈ 14.5 µg/mL) | 40 µM (≈ 14.5 µg/mL) |  | 40 µM (≈ 14.5 µg/mL) | 
CCCCN(CCCC)c1ccc(/C=C/C(=O)c2ccc(NCCN(C)C)cc2)cc1 | 10 µM (≈ 4.22 µg/mL) | 10 µM (≈ 4.22 µg/mL) |  | 10 µM (≈ 4.22 µg/mL) | 
Cc1cc(C)cc(-c2ccc(OCCN(C)C)c(/C=C/C(=O)c3cccc(OCCN(C)C)c3)c2)c1 | 10 µM (≈ 4.87 µg/mL) | 5 µM (≈ 2.43 µg/mL) | 20 µM (≈ 9.73 µg/mL) | 10 µM (≈ 4.87 µg/mL) | 
CN(C)CCNc1ccc(C(=O)/C=C/c2ccc(Oc3ccccc3)cc2)cc1 | 5 µM (≈ 1.93 µg/mL) | 20 µM (≈ 7.73 µg/mL) |  | 20 µM (≈ 7.73 µg/mL) | 
COc1ccc(C(=O)/C=C/c2cc(-c3ccc(C(F)(F)F)cc3)ccc2N2CCN(C)CC2)c(F)c1 |  |  |  |  | MIC (Enterococcus faecium [5]): inactive; MIC (Enterococcus faecium [6]): inactive; MIC (Staphylococcus aureus [7]): inactive
COc1ccc(C(=O)/C=C/c2cc(-c3cc(C)cc(C)c3)ccc2OCC[N+](C)(C)C)c(C[N+](C)(C)C)c1 |  | 10 µM |  |  | 
COc1ccc(C(=O)/C=C/c2cc(-c3cc(C)cc(C)c3)ccc2OCCN(C)C)cc1CN(C)C | 20 µM (≈ 9.73 µg/mL) | 20 µM (≈ 9.73 µg/mL) | 40 µM (≈ 19.5 µg/mL) | 20 µM (≈ 9.73 µg/mL) | 
Cc1cc(C)cc(-c2ccc(OCCN(C)C)c(/C=C/C(=O)c3ccccc3CN(C)C)c2)c1 | 5 µM (≈ 2.28 µg/mL) | 10 µM (≈ 4.57 µg/mL) | 75 µM (≈ 34.2 µg/mL) | 10 µM (≈ 4.57 µg/mL) | 
CN(C)CCNc1cccc(C(=O)/C=C/c2ccc(-c3ccccc3)cc2N2CCN(C)CC2)c1 | 40 µM (≈ 18.7 µg/mL) | 20 µM (≈ 9.37 µg/mL) | 40 µM (≈ 18.7 µg/mL) | 40 µM (≈ 18.7 µg/mL) | 
Cc1cc(C)cc(-c2ccc(N3CCN(C)CC3)c(/C=C/C(=O)c3cccc(NCCN(C)C)c3)c2)c1 | 5 µM (≈ 2.48 µg/mL) | 5 µM (≈ 2.48 µg/mL) | 10 µM (≈ 4.97 µg/mL) | 5 µM (≈ 2.48 µg/mL) | 
CN(C)CCOc1ccc(C(=O)/C=C/c2ccc(Cl)cc2Cl)cc1 | 40 µM (≈ 14.6 µg/mL) | 40 µM (≈ 14.6 µg/mL) |  | 40 µM (≈ 14.6 µg/mL) | Hemolysis [8]: 100%; Membrane integrity (Staphylococcus aureus [9]): 0%
COc1ccc(C(=O)/C=C/c2cc(-c3ccccc3)ccc2CN(C)C)c(F)c1 | 150 µM (≈ 58.4 µg/mL) | 150 µM (≈ 58.4 µg/mL) |  | 150 µM (≈ 58.4 µg/mL) | 
COc1ccc(C(=O)/C=C/c2cc(-c3cccc(C(F)(F)F)c3)ccc2N2CCN(C)CC2)c(F)c1 | 10 µM (≈ 4.99 µg/mL) | 5 µM (≈ 2.49 µg/mL) |  | 5 µM (≈ 2.49 µg/mL) | 
CN(C)Cc1ccc(C(=O)/C=C/c2ccc(Cl)cc2Cl)cc1 | 75 µM (≈ 25.1 µg/mL) | 40 µM (≈ 13.4 µg/mL) |  | 40 µM (≈ 13.4 µg/mL) | 
Cc1cc(C)cc(-c2ccc(OCCN(C)C)c(/C=C/C(=O)c3ccc(N)cc3)c2)c1 | 20 µM (≈ 8.29 µg/mL) | 10 µM (≈ 4.15 µg/mL) |  | 10 µM (≈ 4.15 µg/mL) | MIC (Escherichia coli [10]): inactive
CN(C)CCNc1cccc(C(=O)/C=C/c2ccc(N3CCN(C)CC3)c(-c3ccccc3)c2)c1 | 150 µM (≈ 70.3 µg/mL) | 75 µM (≈ 35.1 µg/mL) |  | 75 µM (≈ 35.1 µg/mL) | MIC (Escherichia coli [10]): inactive
COc1ccc(C(=O)/C=C/c2cc(-c3cccc(CO)c3)ccc2N2CCN(C)CC2)c(F)c1 |  |  |  |  | MIC (Enterococcus faecium [5]): inactive; MIC (Enterococcus faecium [6]): inactive; MIC (Staphylococcus aureus [7]): inactive
COc1ccc(C(=O)/C=C/c2cc(-c3ccccc3OC)ccc2N2CCN(C)CC2)c(F)c1 | 20 µM (≈ 9.21 µg/mL) | 10 µM (≈ 4.61 µg/mL) |  | 10 µM (≈ 4.61 µg/mL) | Hemolysis [8]: 80%; Membrane integrity (Staphylococcus aureus [9]): 0%
CN(C)CCNc1ccc(C(=O)/C=C/c2cccc(Oc3ccccc3)c2)cc1 | 5 µM (≈ 1.93 µg/mL) | 20 µM (≈ 7.73 µg/mL) |  | 20 µM (≈ 7.73 µg/mL) | 
Cc1cc(C)cc(-c2ccc(N3CCNCC3)c(/C=C/C(=O)c3cccc(NCCN(C)C)c3)c2)c1 | 5 µM (≈ 2.41 µg/mL) | 2 µM (≈ 0.965 µg/mL) | 5 µM (≈ 2.41 µg/mL) | 5 µM (≈ 2.41 µg/mL) | Hemolysis [8]: 0%; Membrane integrity (Staphylococcus aureus [9]): 3%
Cc1cc(C)cc(-c2ccc(OCCN(C)C)c(/C=C/C(=O)c3cccc(N)c3)c2)c1 | 10 µM (≈ 4.15 µg/mL) | 10 µM (≈ 4.15 µg/mL) |  | 10 µM (≈ 4.15 µg/mL) | MIC (Escherichia coli [10]): inactive
Cc1cc(C)cc(-c2ccc(OCCN(C)C)c(/C=C/C(=O)c3cccc(NCCN(C)C)c3)c2)c1 | 10 µM (≈ 4.86 µg/mL) | 5 µM (≈ 2.43 µg/mL) | 20 µM (≈ 9.71 µg/mL) | 10 µM (≈ 4.86 µg/mL) | 
COc1ccc(C(=O)/C=C/c2cc(-c3cccnc3)ccc2N2CCN(C)CC2)c(F)c1 | 75 µM (≈ 32.4 µg/mL) | 75 µM (≈ 32.4 µg/mL) |  | 75 µM (≈ 32.4 µg/mL) | 
Cc1cc(C)cc(-c2ccc(OCCN(C)C)c(/C=C/C(=O)c3ccccc3N)c2)c1 | 10 µM (≈ 4.15 µg/mL) | 5 µM (≈ 2.07 µg/mL) |  | 5 µM (≈ 2.07 µg/mL) | MIC (Escherichia coli [11]): inactive
CN(C)CCNc1ccc(/C=C/C(=O)c2ccc(Oc3ccccc3)cc2)cc1 | 10 µM (≈ 3.86 µg/mL) | 20 µM (≈ 7.73 µg/mL) |  | 20 µM (≈ 7.73 µg/mL) | 
